From ChEMBL document CHEMBL1132185, “3-O-Desacyl monophosphoryl lipid A derivatives: synthesis and immunostimulant activities” (J Med Chem, 1999)

Columns and labels:
[1] = (§1) lethal toxicity produced when compound is administered along with […] (iv); type: organism-based; conditions: in vivo
[2] = Ability to induce iNOS gene expression assessed in an in vitro system utilizing peritoneal exudate cells(PEC) from Propionibacterium acnes-primed mice; type: functional; conditions: Mus musculus; read-out: ED50 (the source's name)
Procedure, shortened: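 ICR mice (female, 4-8 weeks) primed i.p. on day 0 with 1 mg heat-killed P. acnes in 0.2 mL saline; peritoneal exudate cells harvested day 4, adhered at 2 × 10^5 cells/well, nonadherent cells washed off. Test materials at various concentrations, in quadruplicate, in RPMI-1640 with 10% FCS for 24 h at 37 °C. Supernatant nitrite measured by Griess reaction; ED50 from nonlinear curve fit.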

[3] = system: Oryctolagus cuniculus; test: Total temperature rise in three rabbits at a dose of 10 ug/kg; type: functional
Procedure, shortened: (§2)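 USP three-rabbit pyrogen test in New Zealand white rabbits (female, 1.5–5.0 kg). Stocks were 100 µg/mL in 10% aq EtOH, diluted in D5W and given into the marginal ear vein at 3 mL/kg. Rectal temperature was taken every 30 min for 3 h and the maximum rise over baseline recorded per rabbit. MPD is the dose giving a three-rabbit total rise ≥1.2 °C.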

[4] = organism: Oryctolagus cuniculus; test: Minimum pyrogenic dose(MPD) was determined; type: functional; procedure, shortened: as §2
[5] = as §1; type: organism-based, Homo sapiens; conditions: mouse, in vivo
[6] = organism: Homo sapiens; test: Relative ex vivo cytokine induction in human whole blood stimulated with 10 ug/mL (done by ELISA)for Interleukin (IL1-beta); type: functional
Procedure, shortened: (§3)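 Heparinized whole blood from one healthy human volunteer, 0.45 mL, was mixed with 0.05 mL PBS (pH 7.4) containing test compound. It was incubated 4 h at 37 °C with shaking, then diluted with 1.5 mL PBS and centrifuged. Supernatant TNF-α and IL-1β were quantified in duplicate by sandwich ELISA.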

[7] = target: Tumor necrosis factor (Homo sapiens) (UniProt P01375); test: Relative ex vivo cytokine induction in human whole blood stimulated with 10 ug/mL (done by ELISA) for Tumor necrosis factor alpha; type: functional, tissue-based; procedure, shortened: as §3
Sequence of Tumor necrosis factor (Homo sapiens) (P01375 whole entry): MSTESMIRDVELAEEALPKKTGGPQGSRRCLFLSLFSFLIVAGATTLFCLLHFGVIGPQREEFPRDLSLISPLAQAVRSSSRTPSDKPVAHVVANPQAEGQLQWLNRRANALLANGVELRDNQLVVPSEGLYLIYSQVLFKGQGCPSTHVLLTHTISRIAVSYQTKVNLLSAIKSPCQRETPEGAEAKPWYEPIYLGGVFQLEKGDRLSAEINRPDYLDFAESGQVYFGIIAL

[8] = organism: Mus musculus; test: Adjuvant activity was assessed by measuring tetanus toxoid-specific antibody responses in serum of mice immunised. (evaluated as IgG1); type: functional
Procedure, shortened: (§4)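 Mice immunised on day 0 and day 21 with tetanus toxoid (2 μg per 2 mL emulsion) plus test article in 2.5% oil-water emulsion (12% lecithin-squalene oil phase; 0.1% Tween 80-saline aqueous phase). Controls received toxoid in 2.5% oil-water vehicle. Sera were taken from the orbital plexus 14 days after the second injection, diluted 2-fold ×11 from 1:200 and tested individually by toxoid-coated ELISA. Values are test titer/vehicle control titer.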

[9] = organism: Mus musculus; test: Adjuvant activity was assessed by measuring tetanus toxoid-specific antibody responses in serum of mice immunised. (evaluated as IgG2b); type: functional; procedure, shortened: as §4
[10] = organism: Mus musculus; test: Adjuvant activity was assessed by measuring tetanus toxoid-specific antibody responses in serum of mice immunised. (evaluated as total Ig); type: functional; procedure, shortened: as §4
[11] = organism: Mus musculus; test: Adjuvant activity was assessed by measuring tetanus toxoid-specific antibody responses in serum of mice immunised. (evaluated as IgG2a); type: functional; procedure, shortened: as §4

| Compound | LD50 [1] [µg] | EC50 [2] [ng/mL] | Fever response [3] [°C] | MPD [4] [µg/kg] | LD50 [5] [µg] | Induction [6] | Induction [7] | Adjuvant activity [8] | Adjuvant activity [9] | Adjuvant activity [10] | Adjuvant activity [11] |
| --- | --- | --- | --- | --- | --- | --- | --- | --- | --- | --- | --- |
| CCCCCCCCCCC[C@H](CC(=O)NC1C(O)OC(COC2OC(CO)C(OP(=O)(O)O)C(OC(=O)C[C@@H](CCCCCCCCCCC)OC(=O)CCCCCCC)C2NC(=O)C[C@@H](CCCCCCCCCCC)OC(=O)CCCCCCC)C(O)C1O)OC(=O)CCCCCCC.CCN(CC)CC (some centres undefined) | 0.2 | 0.3 | 3.9 | <2.5 |  |  |  |  |  |  |  |
| CCCCCCCCCCCCCCCC(=O)O[C@H](CCCCCCCCCCC)CC(=O)NC1C(O)OC(COC2OC(CO)C(OP(=O)(O)O)C(OC(=O)C[C@@H](CCCCCCCCCCC)OC(=O)CCCCCCCCCCCCC)C2NC(=O)C[C@@H](CCCCCCCCCCC)OC(=O)CCCCCCCCCCC)C(O)C1O.CCN(CC)CC (some centres undefined) |  | 10 | 0.6 | 15 | 1 | 1.4 | 1.6 |  |  |  |  |
| CCCCCCCCCCC[C@H](CC(=O)NC1C(O)OC(COC2OC(CO)C(OP(=O)(O)O)C(OC(=O)C[C@@H](CCCCCCCCCCC)OC(=O)CCCCCCCCC)C2NC(=O)C[C@@H](CCCCCCCCCCC)OC(=O)CCCCCCCCC)C(O)C1O)OC(=O)CCCCCCCCC.CCN(CC)CC (some centres undefined) |  | 0.05 | 4.1 | <0.06 | 0.02 | 7.3 | 3 | 2.4 | 4.3 | 6.2 | 6 |
| CCCCCCCCCCCCCC(=O)O[C@H](CCCCCCCCCCC)CC(=O)NC1C(O)OC(COC2OC(CO)C(OP(=O)(O)O)C(OC(=O)C[C@@H](CCCCCCCCCCC)OC(=O)CCCCCCCCCCCCC)C2NC(=O)C[C@@H](CCCCCCCCCCC)OC(=O)CCCCCCCCCCCCC)C(O)C1O.CCN(CC)CC (some centres undefined) |  | 5 | 0.3 | 15 | 1 | 3.4 | 1.7 | 4.5 | 4.5 | 8.2 | 14.6 |
| CCCCCCCCCCC[C@H](CC(=O)NC1C(O)OC(COC2OC(CO)C(OP(=O)(O)O)C(OC(=O)C[C@@H](CCCCCCCCCCC)OC(=O)CCC)C2NC(=O)C[C@@H](CCCCCCCCCCC)OC(=O)CCC)C(O)C1O)OC(=O)CCC.CCN(CC)CC (some centres undefined) | 4.5 | > 10000 | 1.5 | 10 |  |  |  |  |  |  |  |
| CCCCCCCCCCCC(=O)O[C@H](CCCCCCCCCCC)CC(=O)NC1C(O)OC(COC2OC(CO)C(OP(=O)(O)O)C(OC(=O)C[C@@H](CCCCCCCCCCC)OC(=O)CCCCCCCCCCC)C2NC(=O)C[C@@H](CCCCCCCCCCC)OC(=O)CCCCCCCCCCC)C(O)C1O.CCN(CC)CC (some centres undefined) |  | 1 | 5.3 | <2.5 | 0.04 | 2.9 | 4.6 |  |  |  |  |
| CCCCCCCCCCC[C@H](CC(=O)NC1C(O)OC(COC2OC(CO)C(OP(=O)(O)O)C(OC(=O)C[C@@H](CCCCCCCCCCC)OC(=O)CCCCC)C2NC(=O)C[C@@H](CCCCCCCCCCC)OC(=O)CCCCC)C(O)C1O)OC(=O)CCCCC.CCN(CC)CC (some centres undefined) | 4 | > 10000 | 1.7 | 10 |  |  |  |  |  |  |  |
